Assay [1] relates to Staphylococcus aureus. In words: Inhibition of pigmentation in vancomycin-intermediate methicillin-resistant Staphylococcus aureus Mu50 after 48 hrs by spectrophotometric method. The class given is functional, organism-based. The settings on record: Mu50, 48 h. The essentials: (§1)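 Bacteria grown in 4 mL TSB for 48 h at 37 °C with compound serially diluted from DMSO, in duplicate; DMSO vehicle control and non-pigmented CrtN mutant as reference. Cells from 3 mL of culture washed twice with 0.01 M PBS and pigment extracted into methanol. Absorbance read at 450 nm; IC50 fitted from the concentration series.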

The subject of assay [2] is Staphylococcus aureus. Kind of assay: Antibacterial activity against wild type Staphylococcus aureus Newman infected in BALB/c mouse assessed as decrease in bacterial load in mouse liver at 0.4 mg, ip bid administered 4.5 days […] bacterial infection measured after 90 hrs relative to control. Format: functional. The procedure, abridged: (§2)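 Female BALB/c mice, 6-8 weeks old, infected retro-orbitally with 2.2 × 10⁷ CFU S. aureus Newman. Intraperitoneal dosing in 12 intervals: pre-treatment groups received a total of 50 or 200 mg/kg starting before infection; post-treatment groups received a total of 39 or 156 mg/kg starting 6 h after infection. Vehicle was ddH₂O. At 90 h post-infection, liver or kidney was homogenized in PBS/0.01% Triton X-100 and plated on TSA for CFU.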

For assay [3], the target named is T1, 4,4'-diapophytoene desaturase (4,4'-diaponeurosporene-forming) (Staphylococcus aureus (strain Mu50 / ATCC 700699)) (UniProt Q99R76).
T1 sequence (whole entry): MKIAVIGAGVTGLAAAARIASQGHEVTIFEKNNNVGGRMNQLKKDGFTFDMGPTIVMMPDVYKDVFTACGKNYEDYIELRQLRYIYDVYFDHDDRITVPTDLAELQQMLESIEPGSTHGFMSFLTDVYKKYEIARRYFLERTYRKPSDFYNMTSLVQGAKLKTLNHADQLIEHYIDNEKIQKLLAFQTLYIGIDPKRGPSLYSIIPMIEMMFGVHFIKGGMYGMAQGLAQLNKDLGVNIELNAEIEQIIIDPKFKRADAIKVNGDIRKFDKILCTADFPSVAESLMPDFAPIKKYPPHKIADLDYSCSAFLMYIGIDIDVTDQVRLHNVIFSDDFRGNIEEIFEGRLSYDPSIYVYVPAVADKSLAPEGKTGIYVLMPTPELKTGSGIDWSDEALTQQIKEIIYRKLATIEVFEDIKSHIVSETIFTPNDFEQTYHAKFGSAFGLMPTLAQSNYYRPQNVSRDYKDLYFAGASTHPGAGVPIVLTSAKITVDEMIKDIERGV
In words: Inhibition of CrtN in vancomycin-intermediate methicillin-resistant Staphylococcus aureus Mu50 assessed as bacterial survival after 6 hrs by human whole blood killing assay (reference value: 8.66%). The settings on record: Staphylococcus aureus subsp. aureus Mu50. The procedure, abridged:
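Overnight cultures spun, resuspended in sterile PBS at 1 × 10⁷ CFU/mL, then mixed 1:10 with fresh whole blood from healthy human volunteers (final 1 × 10⁶ CFU/mL). Incubated 6 h at 37 °C; surviving CFU counted by plating dilutions on TSA. Two independent experiments.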

Assay [4] relates to Staphylococcus aureus. In words: Antibacterial activity against vancomycin-intermediate methicillin-resistant Staphylococcus aureus Mu50 assessed as decrease in bacterial survival at 1 uM after 24 hrs by H2O2 killing assay. The class given is functional, organism-based.
Assay [5] deals with T2, 4,4'-diapophytoene desaturase (4,4'-diaponeurosporene-forming) (Staphylococcus aureus (strain Newman)) (UniProt O07855).
T2 sequence (whole entry): T1 sequence (whole entry)
Kind of assay: Inhibition of CrtN in methicillin-resistant Staphylococcus aureus USA300 LAC assessed as bacterial survival at 1 uM after 24 hrs by H2O2 killing assay (reference value: 29.67%).

The subject of assay [6] is Staphylococcus aureus. Kind of assay: Growth inhibition of wild type Staphylococcus aureus Newman at 0.2 mM incubated for overnight. Format: functional, organism-based. The essentials: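 A 20 mM DMSO stock was diluted in TSB to 0.2 mM final, with a DMSO growth control. Dilutions were overlaid with paraffin and held 4 h at 37 °C. Overnight cultures were PBS-washed and added to a final OD600 ≈ 0.05. Plates were incubated overnight at 37 °C with OD600 read every 30 min.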

Assay [7] relates to Staphylococcus aureus. In words: Inhibition of pigmentation in wild type Staphylococcus aureus Newman after 48 hrs by spectrophotometric method. Format: functional, organism-based. The procedure, abridged:
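S. aureus Newman was grown in TSB 48 h at 37 °C with a concentration series of compound in DMSO, in duplicate. Controls were a DMSO vehicle and a nonpigmented CrtN mutant. Cells were washed twice in 0.01 M PBS and pigment extracted in methanol. A450 was measured and IC50 derived by curve fitting.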

Assay [8] relates to Staphylococcus aureus. In words: Inhibition of pigmentation in methicillin/linezolid-resistant Staphylococcus aureus NRS271 after 48 hrs by spectrophotometric method. Format: functional, organism-based. To be noted: NRS271, 48 h. The procedure, abridged:
as §1

Assay [9] concerns the target T2, 4,4'-diapophytoene desaturase (4,4'-diaponeurosporene-forming) (Staphylococcus aureus (strain Newman)). Kind of assay: Inhibition of Staphylococcus aureus Newman 6His-tagged CrtN expressed in Escherichia coli BL21(DE3) assessed as 4,4'-diapophytoene accumulation by UV-HPLC analysis. The settings on record: Staphylococcus aureus subsp. aureus str. Newman. The essentials:
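Substrate was E. coli-derived diapophytoene emulsified with phosphatidylcholine in 0.02 M HEPES pH 7.5. Run anaerobically (glucose oxidase 20 U/mL, catalase 20000 U/mL, glucose 2 mM final) overnight at 37 °C, stopped with methanol. Triplicate; diapophytoene monitored by HPLC at 286 nm.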

Assay [10] concerns Staphylococcus aureus. In words: Antibacterial activity against wild type Staphylococcus aureus Newman infected in BALB/c mouse assessed as decrease in bacterial survival in mouse kidney at 0.1 to 0.4 mg, ip bid administered 4.5 days after 6 hrs bacterial infection measured after 90 hrs. The class given is functional, organism-based. The essentials:
as §2

Assay [11] has as its system Staphylococcus aureus. Kind of assay: Antibacterial activity against vancomycin-intermediate methicillin-resistant Staphylococcus aureus Mu50 infected in BALB/c mouse assessed as decrease in bacterial survival in mouse liver at 0.1 to 0.4 mg, ip bid administered 4.5 days before 24 hrs bacterial infection measured after 90 hrs. The class given is functional, organism-based. The essentials: (§3)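 6–8-week-old female BALB/c mice (SPF) dosed intraperitoneally twice daily over 4.5 d at 0.1 or 0.4 mg/bid. Pre-treatment started before infection; post-treatment started 6 h after infection. Vancomycin and linezolid controls given as pre-treatment at 0.4 mg/bid. Retro-orbital inoculation: Mu50 1.1 × 10⁹ CFU, NRS271 1.8 × 10⁸ CFU. Kidneys and livers homogenised in PBS/0.01% Triton X-100 and plated on TSA for CFU.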

The test system of assay [12] is Staphylococcus aureus. Kind of assay: Antibacterial activity against methicillin/linezolid-resistant Staphylococcus aureus NRS271 infected in BALB/c mouse assessed as decrease in bacterial survival in mouse liver at 0.1 to 0.4 mg, ip bid administered 4.5 days after 6 hrs bacterial infection measured after 90 hrs. The class given is functional, organism-based. The procedure, abridged: as §3

For assay [13], the system named is Staphylococcus aureus. Kind of assay: Antibacterial activity against wild type Staphylococcus aureus Newman infected in BALB/c mouse assessed as decrease in bacterial survival in mouse liver at 0.4 mg, ip bid administered 4.5 days before 12 hrs bacterial infection measured after 90 hrs relative to control. The class given is functional.
In assay [14] the test system is Staphylococcus aureus. Kind of assay: Antibacterial activity against wild type Staphylococcus aureus Newman infected in BALB/c mouse assessed as decrease in bacterial load in mouse liver at 0.1 mg, ip bid administered 4.5 days after 6 hrs bacterial infection measured after 90 hrs relative to control. Format: functional. The essentials:
as §2

The target of assay [15] is T3, 4,4'-diapophytoene desaturase (4,4'-diaponeurosporene-forming) (Staphylococcus aureus (strain Newman), UniProt O07855).
T3 sequence (O07855 whole entry): T1 sequence (whole entry)
In words: Inhibition of Staphylococcus aureus Newman 6His-tagged CrtN expressed in Escherichia coli BL21(DE3) assessed as 4,4'-diapophytoene accumulation.

This note sets out measurements from ChEMBL document CHEMBL4145474, “Discovery of novel piperonyl derivatives as diapophytoene desaturase inhibitors for the treatment of methicillin-, vancomycin- and linezolid-resistant Staphylococcus aureus infections” (Eur J Med Chem, 2018).

SMILES strings stand for the structures. Active and inactive are the calls of the source. The rule behind the calls is not given here.

For the compound `CN(C/C=C/C=C/c1ccc(C(F)(F)F)cc1F)Cc1ccc2c(c1)OCO2.Cl`, the half-inhibitory concentration (IC50) (in general, the concentration that gives 50% inhibition) is 2.5 nM in the assay on Staphylococcus aureus [1], 4.02 nM in the assay on Staphylococcus aureus [7], 4.1 nM in the assay on Staphylococcus aureus [8] and 408 nM in assay [15]. For the same compound, the results for the Activity in the assay on Staphylococcus aureus [2], in the assay on Staphylococcus aureus [13] and in the assay on Staphylococcus aureus [14] were 1.9 deltalog10CFU, 98.74% and 1.53 deltalog10CFU, respectively. Also, the Survival in assay [3] was found to be 0.28%; in [5], 2.67%. Further, the outcome with Staphylococcus aureus [4] and in the assay with Staphylococcus aureus [12] was inactive. Also, the “growth inhibition (GI)” value with Staphylococcus aureus [6] was “inactive”. In [9], the inhibition entry was “Active”. Besides, the result in the assay on Staphylococcus aureus [10] and in the assay on Staphylococcus aureus [11] was Active.
